Experimental data: ChEMBL document CHEMBL1155662, “New phloroglucinol derivatives from Hypericum papuanum” (2000)
Values after ≈ are worked out from the molar mass of the structure shown.

How the values were obtained:
Format in all cases: functional
[1] = tested on: Staphylococcus epidermidis; test: Antibacterial activity against Staphylococcus epidermidis ATCC 12228 after 20 hrs by MTT assay; settings: ATCC 12228, 20 h
Outline: (§1)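 Twofold broth doubling-dilution in nutrient broth. Overnight 37 °C cultures diluted to about 10^5 cells/mL. Compounds from 1 mg/mL MeOH stocks were dried in the first wells, then redissolved in DMSO, broth and culture before serial dilution. Plates held 20 h at 37 °C in a moist atmosphere. 0.25% aqueous MTT was added and plates reincubated 4 h; violet turbid wells scored as living bacteria.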

[2] = tested on: Bacillus cereus; test: Antibacterial activity against Bacillus cereus ATCC 10702 after 20 hrs by MTT assay; settings: ATCC 10702, 20 h; outline: as §1
[3] = tested on: Micrococcus luteus; test: Antibacterial activity against Micrococcus luteus ATCC 9341 after 20 hrs by MTT assay; settings: ATCC 9341, 20 h; outline: as §1

| MIC [1] [µg/mL] | MIC [2] [µg/mL] | MIC [3] [µg/mL] | Compound |
| --- | --- | --- | --- |
| 4 (≈ 12.4 µM) | 2 (≈ 6.19 µM) | 1 (≈ 3.09 µM) | O=C(N[C@H](CO)[C@H](O)c1ccc([N+](=O)[O-])cc1)C(Cl)Cl [CHLORAMPHENICOL] |
| 64 (≈ 186 µM) | 64 (≈ 186 µM) | 64 (≈ 186 µM) | C=C(C)[C@@H]1CC23C(=O)C(C(=O)C(C)C)=C(O)[C@](C)(C[C@H]2C1(C)C)C3=O [LALIBINONE A] |
| 128 (≈ 372 µM) | 64 (≈ 186 µM) | 64 (≈ 186 µM) | C=C(C)[C@H]1CC23C(=O)C(C(=O)C(C)C)=C(O)[C@](C)(C[C@H]2C1(C)C)C3=O [LALIBINONE B] |
| 32 (≈ 89.3 µM) | 16 (≈ 44.6 µM) | 64 (≈ 179 µM) | C=C(C)[C@@H]1CC23C(=O)[C@@](C)(C[C@H]2C1(C)C)C(=O)C(C(=O)C(C)CC)=C3O (stereo partly drawn) [LALIBINONE C] |
| 32 (≈ 89.3 µM) | 16 (≈ 44.6 µM) | 64 (≈ 179 µM) | C=C(C)[C@H]1CC23C(=O)[C@@](C)(C[C@H]2C1(C)C)C(=O)C(C(=O)C(C)CC)=C3O (stereo partly drawn) [LALIBINONE D] |
| > 256 | > 128 | > 128 | CC(C)C(=O)C1=C(O)[C@]2(C)C[C@H]3C(C)(C)CCC3(C1=O)C2=O [LALIBINONE E] |
